Diaph inh CS: inhibits diaphorase or chemically oxidizes, flagging diaphorase assay artifacts | 0.69% of 190,000 active | diaphorase resazurin-to-resorufin fluorescence, NADH, 16 min; bacterial (C. kluyveri) enzyme, not human | AID 1217 | inhibition, % at 20 µM;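 active = primary screen inhibition at 20 µM above a set limit, cut at about 50% in these data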;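 note: plate controls were DMSO with full reaction for no effect and wells lacking NADH for full effect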
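System: Diaphorase enzyme from Clostridium kluyveri | Amount: Enzyme working solution with 0.14 U/mL diaphorase | Benchmarks: No-NADH positive control and DMSO neutral control | Signal: Fluorescence of resorufin formed from resazurin, Ex 544/Em 590 nm | Schedule: 16-min room-temperature incubation before reading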
G6PDH counter: L. mesenteroides G6PDH inhibition counter-screen; inhibition, % at 5 µM; Purified L. mesenteroides G6PDH, diaphorase/resazurin coupled fluorescence, 45 min; 0.12% of 200,000 active; AID 1020; in the data active = inhibition above about 50%
HKDC1 inh: HKDC1 (human) hexokinase inhibition | Q2TB90 | recombinant HKDC1, G6PDH/diaphorase resazurin coupled fluorescence | inhibition, % at 20 µM | 0.16% of 340,000 active;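 active = inhibition above about 35% when tested at 20 µM, limit read from the data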;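 note: plate controls were DMSO wells with enzyme for no effect and DMSO wells lacking enzyme for full effect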
Target sequence (Q2TB90 whole entry, looked up): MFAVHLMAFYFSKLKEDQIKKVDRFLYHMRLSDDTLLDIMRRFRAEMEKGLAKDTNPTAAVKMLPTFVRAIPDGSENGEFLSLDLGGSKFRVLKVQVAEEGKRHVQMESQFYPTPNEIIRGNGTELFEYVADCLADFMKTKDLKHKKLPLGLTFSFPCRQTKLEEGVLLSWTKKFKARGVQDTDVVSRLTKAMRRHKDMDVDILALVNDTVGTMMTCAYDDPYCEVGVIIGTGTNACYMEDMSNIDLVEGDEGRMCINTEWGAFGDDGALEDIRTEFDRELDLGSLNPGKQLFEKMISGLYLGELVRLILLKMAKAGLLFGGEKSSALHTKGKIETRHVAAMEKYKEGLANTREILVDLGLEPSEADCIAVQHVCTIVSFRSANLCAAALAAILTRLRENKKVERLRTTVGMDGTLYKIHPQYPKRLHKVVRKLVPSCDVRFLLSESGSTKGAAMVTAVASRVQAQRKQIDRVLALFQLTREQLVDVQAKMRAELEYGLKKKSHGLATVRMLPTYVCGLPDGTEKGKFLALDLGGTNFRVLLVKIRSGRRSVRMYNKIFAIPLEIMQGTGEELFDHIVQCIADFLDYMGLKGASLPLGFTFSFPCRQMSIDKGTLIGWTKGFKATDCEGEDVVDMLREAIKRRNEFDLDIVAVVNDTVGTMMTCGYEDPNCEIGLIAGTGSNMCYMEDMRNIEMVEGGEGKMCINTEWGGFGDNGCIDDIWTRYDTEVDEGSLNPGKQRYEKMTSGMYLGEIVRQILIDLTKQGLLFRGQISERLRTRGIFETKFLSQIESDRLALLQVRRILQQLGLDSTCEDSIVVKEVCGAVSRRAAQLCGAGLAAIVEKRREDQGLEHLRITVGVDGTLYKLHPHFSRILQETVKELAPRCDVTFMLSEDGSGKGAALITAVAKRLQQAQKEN
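System: Recombinant HKDC1 hexokinase | Amount: HKDC1 at 5 µg/mL | Reagent: Glucose with 1 mM ATP | Doses: Single 20 µM dose | Incubation: Reaction time 90 min, room temperature, protected from light | Signal: Coupled resazurin fluorescence, excitation 525 nm, emission 613 nm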
PfG6PD inh: PfG6PD (Plasmodium falciparum) enzyme inhibition; PfGluPho enzyme, NADPH resazurin-diaphorase fluorescence; inhibition, % at 20 µM; 0.78% of 350,000 active; AID 504690;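 active = inhibition reaching at least a set limit at 20 µM in the primary screen, cut at about 59% in these data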;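 note: 0% = DMSO wells with substrate and 100% = DMSO wells lacking glucose-6-phosphate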
Tb hexokinase: T. brucei hexokinase 1 inhibition. recombinant TbHK1, G6PDH-coupled NADH A340. inhibition, % at 10 µM. 0.11% of 220,000 active. AID 1430;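 active = inhibition of 50% or more in the single-dose primary screen; inactive = inhibition below 50%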
Active calls of the source: *; x = no result given. Rows were chosen to be rich in hits. Some 1.2% of all compounds tested hit in one or more screens of this group.

SMILES	Diaph inh CS	G6PDH counter	HKDC1 inh	PfG6PD inh	Tb hexokinase
COc1ccc(S(=O)(=O)N(Cc2ccccc2)Cc2nc3ccccc3c(=O)[nH]2)cc1	15.4	-5.0	6.0	1.2	0.1
COc1ccc(/C=N/NC(=O)c2nn(-c3ccccc3)c(=O)c3c(N)scc23)cc1	57.1*	30.1	22.9	36.1	-15.7
O=C(CSCc1ccc(Cl)cc1)N/N=C/c1ccc(Cl)cc1Cl	10.6	1.3	3.6	43.9	-2.4
COc1cccc(OCCNC(=O)c2cc(OC)c(OC)c(OC)c2)c1	x	x	-0.2	-3.2	x
O=C1C=CC(=O)N1c1ccccc1N1C(=O)C=CC1=O	x	x	-9.2	114.4*	x
COc1cc2c(cc1OC)C1=C(C#N)CC/C(=N\S(=O)(=O)c3cccc(Cl)c3)N1CC2	61.2*	0.0	-2.2	-5.0	-14.3
CCC(C)C1=CC(=Nc2c(C)n(C)n(-c3ccccc3)c2=O)C=C(C(C)CC)C1=O (stereo not drawn)	68.3*	-3.5	-6.0	14.8	-5.8
Cc1cc(=O)c2c(O)c(O)ccc2o1	72.3*	49.7	19.3	28.3	-21.0
N#C/C(C(N)=O)=c1/ccc2c(c1)N1C3=C(CCCC3)CC3CCCCC31N=2 (stereo not drawn)	90.9*	11.2	51.5*	44.4	-1.6
Cn1c(=O)c(C(=S)NC(=O)C2CC2)c(N)n(Cc2ccccc2)c1=O	65.9*	-35.2	x	x	-3.7
CN1CCSc2ccc(C(=O)NCc3cccc(Br)c3)cc21	x	x	1.3	56.5	x
Cc1ccc(N/N=C/c2c(C)c(C#N)c(=O)n(C)c2O)cc1C	69.1*	29.5	3.3	38.5	-31.5
CN1CCN(c2cc(N3CCN(C(=O)c4ccco4)CC3)c3c4c(onc24)-c2ccccc2C3=O)CC1	x	x	20.9	74.2*	x
O=[N+]([O-])c1cc(/C=N/n2c(-c3ccncc3)n[nH]c2=S)ccc1Cl	53.3*	11.6	6.4	23.1	-6.3
S=c1nc(SCc2ccccc2)[nH]c2ccccc12	86.9*	5.0	-8.0	-11.4	-10.1
CC1=C(C(=O)OCc2ccc3c(c2)OCO3)C(c2ccc(O)c([N+](=O)[O-])c2)NC(=O)N1 (stereo not drawn)	51.5*	-3.1	0.0	21.9	-1.4
COc1ccc(/C=N/NC(=O)c2nn(-c3ccc(Cl)cc3)c(=O)c3c(N)scc23)cc1	50.4*	12.3	15.8	27.0	-15.2
Cc1ccnc(NC(=O)c2cccc(NC(=O)CC3SC(N4CCCCC4)=NC3=O)c2)c1 (stereo not drawn)	x	x	-4.7	4.2	x
O=c1c2ccccc2ncn1-c1ccc(Cl)cc1Cl	x	x	1.1	0.1	-8.9
C[C@@H]1O[C@@H](Oc2c(-c3cc(O)c(O)c(O)c3)oc3cc(O)cc(O)c3c2=O)[C@H](O)[C@H](O)[C@H]1O	70.9*	34.4	0.9	28.0	-15.3
O=c1c(Cl)c(O)c2cccc3c4ccccc4n1c23	52.3*	2.7	20.0	16.2	-19.7
CCCCC1OC2(C)OC(=N)C1(C#N)C(C#N)(C#N)C2c1ccccc1 (stereo not drawn)	57.7*	-21.4	10.0	-9.0	0.1
Cc1ccc(Nc2cc(=O)n(C)c(=O)[nH]2)cc1C	x	x	x	-2.8	x
O=C(Cn1nnc(-c2ccc(Cl)cc2)n1)NC1CCS(=O)(=O)C1 (stereo not drawn)	x	x	-4.9	2.7	x
COc1ccc(C2C(C)C(=O)C(C)C(c3ccc(OC)cc3)N2N=O)cc1 (stereo not drawn)	x	x	-6.0	-6.3	x
SMILES	Diaph inh CS	G6PDH counter	HKDC1 inh	PfG6PD inh	Tb hexokinase
O=[N+]([O-])c1ccc(N2CCN(C(=S)c3cccc([N+](=O)[O-])c3)CC2)cc1	x	x	-15.7	68.2*	1.6
CCN1CCN(c2ccc(S(=O)(=O)N3CCOCC3)cc2NC(=O)C(C)Oc2ccc(F)cc2)CC1 (stereo not drawn)	x	x	-4.3	6.6	x
O=C(N/N=C/c1ccc(O)c(O)c1O)/C(=C/c1ccc([N+](=O)[O-])cc1)NC(=O)c1ccccc1	73.6*	1.8	24.6	83.8*	-5.7
C#CCOc1ccc(CNC[C@H]2O[C@@H](n3ccc(N)nc3=O)[C@H](O)[C@@H]2O)cc1	x	x	x	-11.1	x
COc1ccc2ccccc2c1C1CC(=O)N2CN(C)CSC2=C1C#N (stereo not drawn)	52.5*	21.4	9.9	79.3*	-8.3
O=C(Nc1cccc(Cl)c1)C1CCN(C(=O)c2cccs2)CC1	x	x	-2.3	-1.1	x
Cc1c(Nc2cc(N3CCCCCC3)c3nonc3c2[N+](=O)[O-])c(=O)n(-c2ccccc2)n1C	51.4*	12.4	-2.2	-18.1	-17.4
Cc1ccc(/C=N/n2c(-c3ccncc3)n[nH]c2=S)cc1	59.9*	4.8	-9.2	19.6	-2.9
Fc1ccc(-c2nc3n(n2)Cc2ccccc2-3)cc1	8.7	-11.2	5.7	45.1	0.0
CCOc1ccc(C2Nc3cccc4cccc(c34)N2)cc1OC	65.3*	13.1	4.5	54.1	-25.3
O=C(COc1ccc(F)cc1)Nc1nc(-c2ccccn2)cs1	x	x	1.2	23.8	x
CC1OC(CC(=O)O)CC2=C1C(=O)c1c(O)cccc1C2=O (stereo not drawn)	x	x	30.8	130.7*	x
Cc1cccc(C)c1N(CC(=O)N1CCCC1)S(C)(=O)=O	x	x	-2.7	5.6	x
O=[N+]([O-])c1ccc(Cl)c(S(=O)(=O)NC2=NCCC2)c1	x	x	-0.6	-8.8	x
COc1cc(/C=C2\SC(=O)N(Cc3ccc(Cl)cc3)C2=O)cc([N+](=O)[O-])c1O	87.0*	16.3	17.4	-3.4	12.6
CCOC(=O)N1CCN(c2cc(NCCC(=O)O)c3c4c(onc24)-c2ccccc2C3=O)CC1	56.7*	-6.5	37.1*	37.8	5.1
CCOc1ccc(C=NNc2ccc(S(=O)(=O)Nc3ccccc3C(=O)O)cc2[N+](=O)[O-])cc1	x	x	19.8	-41.0	x
O=[N+]([O-])c1cccc(S(=O)(=O)N2CCN(c3ccccn3)CC2)c1	x	x	-4.1	-9.1	x
Cc1ccc(C(=O)COC(=O)c2cnccn2)cc1	0.1	2.3	1.5	1.1	1.2
Nc1ccc2c3c(cccc13)CC2	55.6*	40.3	11.9	26.8	-14.1
C=CCn1c(SCC(=O)Nc2cc(C)cc(C)c2)nnc1-c1cnccn1	3.2	-1.2	-7.5	25.1	13.6
CSc1nc2c(c(=O)[nH]c(=O)n2C)n1Cc1ccc(Cl)cc1	x	x	-1.9	64.8*	x
Cc1ccc(-c2ccnc(=S)[nH]2)cc1	66.7*	-1.1	-2.7	1.1	-8.6
CC1(C)Cc2c(cnn2-c2ccccc2)C(NC(=O)c2ccc[n+]([O-])c2)C1 (stereo not drawn)	x	x	1.4	-4.3	x
COc1ccc(NC(=O)CN2CCN(CC(=O)Nc3ccccc3OC)CC2)c(OC)c1	x	x	-0.6	-4.7	x
SMILES	Diaph inh CS	G6PDH counter	HKDC1 inh	PfG6PD inh	Tb hexokinase
CC12CCC(C(=O)N(CSC(=S)N/N=C\c3ccccc3O)C1=O)C2(C)C (stereo not drawn)	56.7*	5.1	-25.6	-31.0	7.8
COc1cc(NC(=S)N2CCN(CCO)CC2)c(OC)cc1Cl	-4.1	1.8	-11.9	24.2	-10.3
O=C(NC1CCCCC1)C(c1ccc(O)c(O)c1)N(C(=O)Cn1nnc2ccccc21)c1cccc(O)c1 (stereo not drawn)	56.1*	17.2	-4.4	-5.0	-5.7
COc1ccc(CNc2cc(NCCCO)c([N+](=O)[O-])c3nonc23)cc1	60.7*	29.5	17.9	14.3	-18.5
COc1ccc(C(=O)C2CCCN(C(=O)c3ccc4nccnc4c3)C2)c(C)c1 (stereo not drawn)	x	x	-3.4	-11.4	x
Oc1ccc(-c2csc(Nc3ncccn3)n2)cc1O	51.8*	29.0	0.6	18.7	-1.2
